TRPC4 block: TRPC4 (mouse) channel inhibition | B-score at 10 µM | 0.39% of 300,000 active | HEK293 TRPC4beta/mu-opioid, DAMGO-evoked Fluo4 calcium flux; stronger effect = lower value | AID 2247;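 active means B-score over 3 SD under the library average, no early fluorescence shift, positive overall ratio signal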
Target sequence (Q9QUQ5 whole entry, looked up): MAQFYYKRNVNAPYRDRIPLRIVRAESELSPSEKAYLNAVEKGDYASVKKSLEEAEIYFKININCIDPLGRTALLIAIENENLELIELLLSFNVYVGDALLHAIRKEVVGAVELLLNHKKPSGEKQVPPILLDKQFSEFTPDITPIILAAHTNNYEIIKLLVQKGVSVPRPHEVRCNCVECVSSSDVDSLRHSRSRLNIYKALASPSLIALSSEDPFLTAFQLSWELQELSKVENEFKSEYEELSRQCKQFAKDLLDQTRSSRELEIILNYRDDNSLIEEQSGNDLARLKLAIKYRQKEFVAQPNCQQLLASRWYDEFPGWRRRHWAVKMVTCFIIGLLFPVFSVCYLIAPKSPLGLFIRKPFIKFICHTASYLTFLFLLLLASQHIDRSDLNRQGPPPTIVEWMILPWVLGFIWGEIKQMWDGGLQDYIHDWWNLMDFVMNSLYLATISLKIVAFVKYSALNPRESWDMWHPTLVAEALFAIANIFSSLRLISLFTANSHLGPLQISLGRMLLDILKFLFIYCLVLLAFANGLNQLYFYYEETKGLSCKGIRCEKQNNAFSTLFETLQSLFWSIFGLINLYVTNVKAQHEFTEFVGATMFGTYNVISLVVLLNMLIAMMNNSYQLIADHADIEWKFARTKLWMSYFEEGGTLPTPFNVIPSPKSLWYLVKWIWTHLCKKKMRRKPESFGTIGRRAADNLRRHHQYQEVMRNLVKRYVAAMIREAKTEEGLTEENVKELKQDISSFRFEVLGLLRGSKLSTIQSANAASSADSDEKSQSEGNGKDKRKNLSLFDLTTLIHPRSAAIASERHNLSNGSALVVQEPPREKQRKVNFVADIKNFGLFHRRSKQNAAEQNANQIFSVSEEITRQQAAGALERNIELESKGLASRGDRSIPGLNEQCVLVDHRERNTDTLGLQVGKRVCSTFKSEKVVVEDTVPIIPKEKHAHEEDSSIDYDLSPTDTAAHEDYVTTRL
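System: stable TRPC4beta/mu-opioid receptor HEK293 cells; Dosing: single-point compound dosing; Measured by: Fluo4 Ca2+ flux fluorescence; Read-out basis: per-well B score of integrated baseline-normalized Fluo4 ratio.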
TRPC6 inhibitor: inhibitors of mouse TRPC6 channel | Q61143 | HEK293-TRPC6, membrane potential dye, ACh-evoked depolarization; stronger effect = lower value | B-score at 10 µM | 1.1% of 310,000 active | AID 2553;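 active means B-score under library mean minus 3 SD, initial fluorescence not abnormally high, positive integrated signal ratio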;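 further: B-score derived from integrated fluorescence ratio over the kinetic read; more negative B-score means stronger inhibition of depolarization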
TRPC6 activator: activators of mouse TRPC6 channel; B-score at 10 µM; HEK293-TRPC6 membrane potential dye fluorescence; stronger effect = higher value; 0.13% of 310,000 active;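 active means B-score of the integrated fluorescence ratio above library mean plus 3 SD, and starting fluorescence ratio within library mean plus 5 SD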;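 further: higher score means more depolarization so channel activation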
TRPC4 potent: TRPC4 (mouse) allosteric potentiation. B-score at 10 µM. HEK293 TRPC4beta/mu-opioid, DAMGO EC20, Fluo-4 Ca2+ flux; stronger effect = higher value. Q9QUQ5. AID 2227. 0.42% of 310,000 active;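 active means B-score of calcium response area above 5 SD of library B-scores, with initial fluorescence ratio within 5 SD of library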;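 further: B-score of integrated fluorescence ratio over time as area under calcium response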
TRPC4 agonist: TRPC4 (mouse) channel activation; Q9QUQ5; 0.49% of 310,000 active; B-score at 10 µM; HEK293 TRPC4beta/mu-opioid, Fluo4 calcium fluorescence; stronger effect = higher value;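 active means B-score above 5 SD of library B-scores, and initial fluorescence ratio not above library mean plus 5 SD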;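 further: positive B-score marks a calcium rise read as TRPC4 activation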
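system = HEK293 cells stably co-expressing mouse TRPC4beta and mu-opioid receptor | schedule = Fluo4 dye loading 45 min at room temperature, 110 s recording | measure = B-scored integrated calcium fluorescence ratio | signal = Fluo4 calcium-sensitive dye fluorescence, kinetic, 1 Hz baseline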
TRPC4 sel inh 2: second check of whether TRPC6 inhibitors also affect mouse TRPC4; shares compounds with TRPC6 inhibitor; HEK293 TRPC4/MOR, membrane potential dye fluorescence; channel activated by saturating DAMGO dose; inhibition, % at 10 µM; 42% of 920 active;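 active means compounds whose fluorescence signal differed from control wells by over 3 SD, either direction, in both duplicate plates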
TRPC4 spec: tests whether TRPC6 inhibitors also affect mouse TRPC4 | shares compounds with TRPC6 inhibitor | HEK293 TRPC4/mu-opioid, membrane potential fluorescence | activity change, negative = inhibition, % at 10 µM | 61% of 920 active | AID 2777;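 active means rise or fall in signal beyond 3 SD of buffer-only wells in both replicate plates, either sign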;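 further: integrated kinetic ratio of fluorescence range over baseline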
HEK293 MPD ctr 2-1: second counter-screen for TRPC6 inhibitors: parental HEK293 cells; shares compounds with TRPC6 inhibitor; parental HEK293 membrane potential dye fluorescence; maximal acetylcholine challenge after compound addition; signal change vs control, % at 10 µM; 31% of 920 active; AID 2779;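 active means membrane potential signal moving either way by over 3 SD of the maximum-effect control, in both duplicate plates, meaning non-specific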
HEK293 MPD ctr-1: parental HEK293 nonspecific activity of TRPC6 inhibitors; shares compounds with TRPC6 inhibitor; parental HEK293 membrane potential dye fluorescence; membrane potential signal change, % at 10 µM; 60% of 920 active; AID 2780;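 active means membrane potential signal shifting up or down by more than 3 SD of buffer-only wells, on both duplicate plates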
HEK293 MPD ctr-2: checks TRPC6 modulator effects in parental HEK293 cells; 51% of 2,400 active; membrane potential dye fluorescence; shares compounds with TRPC6 inhibitor; membrane potential signal change, % at 10 µM; AID 488924;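 active means membrane potential signal moves up or down beyond 5 SD from buffer-only wells, on both duplicate plates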
HEK293 MPD ctr 2-2: second counter-screen for TRPC6 modulators: effect in parental HEK293 cells. shares compounds with TRPC6 inhibitor. membrane potential dye fluorescence; after compound, maximal acetylcholine stimulation. inhibition, % at 10 µM. 14% of 2,400 active;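 active means membrane potential signal drops by more than 5 SD from the mean control signal, in both duplicate plates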;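 further: plate controls were acetylcholine ECmax control wells for no effect and buffer only wells for full effect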
TRPC4/MOR mod: mouse TRPC4 off-target activity of TRPC6 modulators. percent change from control (negative = decrease, positive = increase), % at 10 µM. HEK293 TRPC4/mu-opioid, membrane potential fluorescence. 69% of 2,400 active. AID 488927. shares compounds with TRPC6 inhibitor;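 active means membrane potential signal moved up or down beyond 5 SD of buffer control wells, in both duplicate plates, actives on both sides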;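 further: plate controls were assay buffer wells for no effect and DAMGO maximal-effect wells for full effect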
TRPC4 ctr inh 2: second check of whether TRPC6 modulators also affect mouse TRPC4; inhibition, % at 10 µM; 55% of 2,400 active; AID 488928; HEK293 TRPC4/mu-opioid, membrane potential dye fluorescence; stimulated with maximal-effect DAMGO; shares compounds with TRPC6 inhibitor;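 active means drop in membrane potential signal beyond 5 SD of the control wells in both duplicate plates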;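 further: TRPC4 counter screen for TRPC6 hits run under conditions tuned for TRPC6 not TRPC4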
TRPC6 block conf: mouse TRPC6 inhibitor confirmation; shares compounds with TRPC6 inhibitor; HEK293-TRPC6, membrane potential dye, ACh-evoked depolarization; inhibition, % at 10 µM; 43% of 3,300 active;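 active means fluorescence ratio falls more than 5 SD below the full-stimulation control mean, in both duplicate runs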;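 further: integrated fluorescence ratio of peak minus minimum over baseline after agonist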
TRPC6 act conf: mouse TRPC6 activator confirmation. HEK293-TRPC6 membrane potential dye fluorescence, FDSS. AID 488961. shares compounds with TRPC6 inhibitor. activation, % at 10 µM. 11% of 2,800 active;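 active means ratio signal rise beyond 5 SD above unstimulated control wells' mean, seen in both duplicate runs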;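 further: plate controls were buffer EC0 wells for no effect and acetylcholine ECmax response for full effect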
The depositor's hits bear a star; i = inactive; . = not tested or not shown; + = active, no number. Shown are actives, neighbours in structure and some others; about 2.3% of the full set was active somewhere.

SMILES	TRPC4 block	TRPC6 inhibitor	TRPC6 activator	TRPC4 potent	TRPC4 agonist	HEK293 MPD ctr-2	HEK293 MPD ctr 2-2	TRPC4/MOR mod	TRPC4 ctr inh 2	TRPC6 block conf	TRPC6 act conf	others
OC1(c2ccccc2)CCN(Cc2ccccc2)CC1	i	i	i	i	i	.	.	.	.	.	.
O=C(NNS(=O)(=O)c1ccc2ccccc2c1)C1CCN(Cc2ccccc2)CC1	i	-18*	i	i	i	.	.	.	.	83%*	.	TRPC4 sel inh 2=i;TRPC4 spec=4.8%*;HEK293 MPD ctr 2-1=0.0%*;HEK293 MPD ctr-1=5.2%*
NS(=O)(=O)c1ccc(CCNCc2ccccc2OCc2ccc(Cl)cc2)cc1	-5*	-6.8*	i	i	i	.	.	.	.	62%*	i	TRPC4 sel inh 2=30%*;TRPC4 spec=i;HEK293 MPD ctr 2-1=i;HEK293 MPD ctr-1=2.1%*
O=C(Cc1cccc2ccccc12)Nc1ccc(O)cc1C(=O)O	i	i	i	i	i	.	.	.	.	.	.
Cc1ccc(N2C(=O)CSC2c2c(F)cccc2Cl)cc1 (stereo not drawn)	i	-12*	i	i	i	.	.	.	.	84%*	i	TRPC4 sel inh 2=i;TRPC4 spec=i;HEK293 MPD ctr 2-1=-26%*;HEK293 MPD ctr-1=i
COc1ccc2nc(C)cc(Nc3ccc(C(=O)O)cc3)c2c1	i	i	i	i	i	.	.	.	.	.	.
O=C(CN1C(=O)C2CCCCC2C1=O)N1CCN(c2ncccn2)CC1 (stereo not drawn)	i	i	i	i	i	.	.	.	.	.	.
COc1cccc(NS(=O)(=O)c2ccc3[nH]cc(C(=O)NCCN4CCOCC4)c(=O)c3c2)c1	.	i	i	i	i	.	.	.	.	.	.
CN1CCN(S(=O)(=O)c2ccc(N(C)Cc3ccc(OC(F)F)cc3)c([N+](=O)[O-])c2)CC1	i	i	i	i	i	.	.	.	.	.	.
Cc1ccc(NC(=O)[C@@H](CC(C)C)NC(=O)[C@@H]2Cc3ccccc3CN2)cc1	i	-5.1*	i	i	i	i	i	i	46%*	66%*	i
COc1ccc(CCN(C(=O)c2snc(C(N)=O)c2N)C(C(=O)NCC2CCCO2)c2ccc(F)cc2)cc1OC (stereo not drawn)	i	i	i	i	i	.	.	.	.	.	.
COc1ccc2c(c1)c(C(O)CN1CCN(Cc3ccc4c(c3)OCO4)CC1)c(C)n2C (stereo not drawn)	i	-6.3*	i	i	i	i	i	-9.5%*	68%*	52%*	i
O=C(c1cc2nc(-c3ccc(F)cc3)cc(C(F)(F)F)n2n1)N1CCCCC1c1cccnc1 (stereo not drawn)	i	i	i	i	i	.	.	.	.	.	.
COc1c(OC(C)=O)c(=O)n2c3ccccc3c3ccnc1c32	i	i	i	i	i	.	.	.	.	.	.
Oc1ccc(N=Nc2ccc(Br)cc2)c(O)c1	i	-5.3*	i	i	i	i	i	i	i	i	i
COc1ccc(-c2[nH]n(-c3ccc([N+](=O)[O-])cc3)c(=O)c2C=NCCN2CCNCC2)cc1	i	-6.5*	i	i	i	-227%*	i	-42%*	50%*	50%*	i
CC1(c2ccc([N+](=O)[O-])cc2)Nc2ccccc2S1 (stereo not drawn)	i	i	i	i	i	.	.	.	.	.	.
COCCNC(=S)NNC(=O)c1cc(-c2cccnc2)nc2ccccc12	i	i	i	i	i	.	.	.	.	.	.
Cc1[nH]c2c(Cl)cccc2c(=O)c1CN1CCCCCC1	i	-5.9*	i	i	i	-73%*	i	-18%*	i	i	i
CCN(CC)c1ccc(/C=C2/C(=O)ON=C2C)cc1	i	i	13*	i	i	799%*	i	59%*	i	i	133%*
Cc1nnc(NC(=O)C(C)Sc2nnc(CNC(=O)c3ccccc3F)n2C)s1 (stereo not drawn)	i	i	i	i	i	.	.	.	.	.	.
Cc1ccc(S(=O)(=O)N(Cc2ccc(F)cc2)Cc2ccco2)cc1	i	i	i	i	i	.	.	.	.	.	.
COCCN(C(=O)CSc1nnc(C)n1-c1ccc(C)cc1)c1c(N)n(Cc2ccccc2)c(=O)[nH]c1=O	i	i	i	i	i	.	.	.	.	.	.
CN(C)S(=O)(=O)c1ccc(N2CCCC2)c(C(=O)NC2CCCCC2)c1	i	i	i	i	i	.	.	.	.	.	.
O=C(CSc1n[nH]c(-c2cccs2)n1)NCc1cccs1	i	-6.8*	i	i	i	.	.	.	.	i	i	TRPC4 sel inh 2=i;TRPC4 spec=i;HEK293 MPD ctr 2-1=i;HEK293 MPD ctr-1=i
COC(=O)C1=NN(C(=O)c2ccccc2)C(O)(c2ccc([N+](=O)[O-])cc2)C1 (stereo not drawn)	i	i	i	i	i	.	.	.	.	.	.
O=C(C[n+]1cc2ccccc2c2ccccc21)c1ccccc1	-7*	-9.8*	i	i	49*	.	.	.	.	i	i	TRPC4 sel inh 2=33%*;TRPC4 spec=0.9%*;HEK293 MPD ctr 2-1=i;HEK293 MPD ctr-1=-486%*
Cc1ccc(-n2ncc(C(=O)N3CCN(C(=O)c4ccco4)CC3)c2C2CCN(C(=O)OC(C)(C)C)CC2)cc1C	i	-5.6*	i	i	i	i	i	i	i	i	.
COc1cc(/C=C2\SC(=S)N(NS(=O)(=O)c3ccccc3)C2=O)ccc1O	i	i	15*	i	i	490%*	74%*	64%*	i	i	57%*
CC(C)CNC(=S)Nc1ccc(S(N)(=O)=O)cc1	i	i	i	i	i	.	.	.	.	.	.

Assay outcomes deposited in PubChem by Johns Hopkins Ion Channel Center.
